# Tested on: U2OS
# Test: Multiplex assay against U2OS
# Type: toxicity, cell-based
# Conditions: human
# Procedure, shortened: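 Tubulin, mitochondrial-mass and membrane-permeability phenotypes are per cents of healthy-nucleus cells. Cells were gated by CellPathfinder machine learning into Hoechst high-intensity objects or normal cells, normal cells into healthy, pyknosed or fragmented nuclei, and pyknosed cells into mitotic or apoptotic. Before that, live cells stained at seeding with Hoechst33342, BioTracker Green Microtubule Cytoskeleton Dye, MitoTracker Red and Annexin V Alexa Fluor 680 were imaged on a CQ1 microscope at 37°C and 5% CO2 after compound addition.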
# [1] = 12 h, 1 µM, compound concentration 1 uM, replicate 1
# [2] = 12 h, 1 µM, compound concentration 1 uM, replicate 2
# [3] = 12 h, 10 µM, compound concentration 10 uM, replicate 1
# [4] = 12 h, 10 µM, compound concentration 10 uM, replicate 2
# [5] = 24 h, 1 µM, compound concentration 1 uM, replicate 1
# [6] = 24 h, 1 µM, compound concentration 1 uM, replicate 2
# [7] = 24 h, 10 µM, compound concentration 10 uM, replicate 1
# [8] = 24 h, 10 µM, compound concentration 10 uM, replicate 2
# [9] = 48 h, 1 µM, compound concentration 1 uM, replicate 1
# [10] = 48 h, 1 µM, compound concentration 1 uM, replicate 2
# [11] = 48 h, 10 µM, compound concentration 10 uM, replicate 1
# [12] = 48 h, 10 µM, compound concentration 10 uM, replicate 2
smiles,measurement,setting,value
O=C(NCC(=O)N1CC[C@H](N[C@H]2CC[C@@](O)(c3ccc(-c4ncccn4)cn3)CC2)C1)c1cccc(C(F)(F)F)c1 [PF-4136309],Population Apoptotic (%),[1],79%
same,Population Fragmented Nuclei (%),[1],25%
same,Population Healthy Nuclei (%),[1],64%
same,Population Hoechst High Intensity Objects (%),[1],1%
same,Population Membrane Permeable-Phenotype (%),[1],6%
same,Population Mitochondria Different-Phenotype (%),[1],3%
same,Population Mitotic Cells (%),[1],20%
same,Population Normal (%),[1],98%
same,Population Pyknosed Nuclei (%),[1],9%
same,Population Tubulin-Different-Phenotype (%),[1],4%
same,Total Cell Count,[1],249
same,Population Apoptotic (%),[2],93%
same,Population Fragmented Nuclei (%),[2],13%
same,Population Healthy Nuclei (%),[2],74%
same,Population Hoechst High Intensity Objects (%),[2],4%
same,Population Membrane Permeable-Phenotype (%),[2],11%
same,Population Mitochondria Different-Phenotype (%),[2],5%
same,Population Mitotic Cells (%),[2],6%
same,Population Normal (%),[2],95%
same,Population Pyknosed Nuclei (%),[2],12%
same,Population Tubulin-Different-Phenotype (%),[2],8%
same,Total Cell Count,[2],138
same,Population Apoptotic (%),[3],68%
same,Population Fragmented Nuclei (%),[3],25%
same,Population Healthy Nuclei (%),[3],62%
same,Population Hoechst High Intensity Objects (%),[3],4%
same,Population Membrane Permeable-Phenotype (%),[3],15%
same,Population Mitochondria Different-Phenotype (%),[3],4%
same,Population Mitotic Cells (%),[3],31%
same,Population Normal (%),[3],95%
same,Population Pyknosed Nuclei (%),[3],12%
same,Population Tubulin-Different-Phenotype (%),[3],9%
same,Total Cell Count,[3],242
same,Population Apoptotic (%),[4],60%
same,Population Fragmented Nuclei (%),[4],22%
same,Population Healthy Nuclei (%),[4],66%
same,Population Hoechst High Intensity Objects (%),[4],1%
same,Population Membrane Permeable-Phenotype (%),[4],25%
same,Population Mitochondria Different-Phenotype (%),[4],10%
same,Population Mitotic Cells (%),[4],40%
same,Population Normal (%),[4],98%
same,Population Pyknosed Nuclei (%),[4],11%
same,Population Tubulin-Different-Phenotype (%),[4],11%
same,Total Cell Count,[4],90
same,Population Apoptotic (%),[5],80%
same,Population Fragmented Nuclei (%),[5],22%
same,Population Healthy Nuclei (%),[5],69%
same,Population Hoechst High Intensity Objects (%),[5],1%
same,Population Membrane Permeable-Phenotype (%),[5],4%
same,Population Mitochondria Different-Phenotype (%),[5],2%
same,Population Mitotic Cells (%),[5],20%
same,Population Normal (%),[5],98%
same,Population Pyknosed Nuclei (%),[5],8%
same,Population Tubulin-Different-Phenotype (%),[5],2%
same,Total Cell Count,[5],304
same,Population Apoptotic (%),[6],91%
same,Population Fragmented Nuclei (%),[6],16%
same,Population Healthy Nuclei (%),[6],76%
same,Population Hoechst High Intensity Objects (%),[6],3%
same,Population Membrane Permeable-Phenotype (%),[6],5%
same,Population Mitochondria Different-Phenotype (%),[6],4%
same,Population Mitotic Cells (%),[6],8%
same,Population Normal (%),[6],96%
same,Population Pyknosed Nuclei (%),[6],7%
same,Total Cell Count,[6],169
same,Population Apoptotic (%),[7],83%
same,Population Fragmented Nuclei (%),[7],23%
same,Population Healthy Nuclei (%),[7],62%
same,Population Hoechst High Intensity Objects (%),[7],3%
same,Population Membrane Permeable-Phenotype (%),[7],10%
same,Population Mitochondria Different-Phenotype (%),[7],3%
same,Population Mitotic Cells (%),[7],16%
same,Population Normal (%),[7],96%
same,Population Pyknosed Nuclei (%),[7],13%
same,Population Tubulin-Different-Phenotype (%),[7],3%
same,Total Cell Count,[7],271
same,Population Apoptotic (%),[8],75%
same,Population Fragmented Nuclei (%),[8],21%
same,Population Healthy Nuclei (%),[8],70%
same,Population Hoechst High Intensity Objects (%),[8],0%
same,Population Membrane Permeable-Phenotype (%),[8],15%
same,Population Mitochondria Different-Phenotype (%),[8],11%
same,Population Mitotic Cells (%),[8],25%
same,Population Normal (%),[8],99%
same,Population Pyknosed Nuclei (%),[8],7%
same,Population Tubulin-Different-Phenotype (%),[8],7%
same,Total Cell Count,[8],102
same,Population Apoptotic (%),[9],87%
same,Population Fragmented Nuclei (%),[9],14%
same,Population Healthy Nuclei (%),[9],74%
same,Population Hoechst High Intensity Objects (%),[9],2%
same,Population Membrane Permeable-Phenotype (%),[9],4%
same,Population Mitochondria Different-Phenotype (%),[9],3%
same,Population Mitotic Cells (%),[9],12%
same,Population Normal (%),[9],97%
same,Population Pyknosed Nuclei (%),[9],11%
same,Population Tubulin-Different-Phenotype (%),[9],3%
same,Total Cell Count,[9],443
same,Population Apoptotic (%),[10],96%
same,Population Fragmented Nuclei (%),[10],12%
same,Population Healthy Nuclei (%),[10],75%
same,Population Hoechst High Intensity Objects (%),[10],3%
same,Population Membrane Permeable-Phenotype (%),[10],6%
same,Population Mitotic Cells (%),[10],4%
same,Population Normal (%),[10],96%
same,Population Tubulin-Different-Phenotype (%),[10],4%
same,Total Cell Count,[10],224
same,Population Apoptotic (%),[11],69%
same,Population Fragmented Nuclei (%),[11],22%
same,Population Healthy Nuclei (%),[11],61%
same,Population Hoechst High Intensity Objects (%),[11],4%
same,Population Membrane Permeable-Phenotype (%),[11],9%
same,Population Mitochondria Different-Phenotype (%),[11],5%
same,Population Mitotic Cells (%),[11],30%
same,Population Normal (%),[11],95%
same,Population Pyknosed Nuclei (%),[11],15%
same,Population Tubulin-Different-Phenotype (%),[11],4%
same,Total Cell Count,[11],360
same,Population Apoptotic (%),[12],92%
same,Population Fragmented Nuclei (%),[12],20%
same,Population Healthy Nuclei (%),[12],60%
same,Population Hoechst High Intensity Objects (%),[12],0%
same,Population Membrane Permeable-Phenotype (%),[12],15%
same,Population Mitochondria Different-Phenotype (%),[12],8%
same,Population Mitotic Cells (%),[12],7%
same,Population Normal (%),[12],100%
same,Population Pyknosed Nuclei (%),[12],18%
same,Total Cell Count,[12],138
CCCN1CCC[C@@H]2Cc3n[nH]cc3C[C@H]21.Cl [QUINPIROLE HYDROCHLORIDE],Population Apoptotic (%),[1],71%
same,Population Fragmented Nuclei (%),[1],31%
same,Population Healthy Nuclei (%),[1],60%
same,Population Hoechst High Intensity Objects (%),[1],2%
same,Population Membrane Permeable-Phenotype (%),[1],7%
same,Population Mitochondria Different-Phenotype (%),[1],1%
same,Population Mitotic Cells (%),[1],28%
same,Population Normal (%),[1],97%
same,Population Pyknosed Nuclei (%),[1],8%
same,Population Tubulin-Different-Phenotype (%),[1],3%
same,Total Cell Count,[1],265
same,Population Apoptotic (%),[2],61%
same,Population Fragmented Nuclei (%),[2],21%
same,Population Healthy Nuclei (%),[2],67%
same,Population Hoechst High Intensity Objects (%),[2],0%
same,Population Membrane Permeable-Phenotype (%),[2],2%
same,Population Mitotic Cells (%),[2],38%
same,Population Normal (%),[2],100%
same,Population Pyknosed Nuclei (%),[2],11%
same,Population Tubulin-Different-Phenotype (%),[2],2%
same,Total Cell Count,[2],118
same,Population Apoptotic (%),[3],58%
same,Population Fragmented Nuclei (%),[3],19%
same,Population Healthy Nuclei (%),[3],72%
same,Population Hoechst High Intensity Objects (%),[3],1%
same,Population Membrane Permeable-Phenotype (%),[3],2%
same,Population Mitochondria Different-Phenotype (%),[3],0%
same,Population Mitotic Cells (%),[3],41%
same,Population Normal (%),[3],98%
same,Population Pyknosed Nuclei (%),[3],7%
same,Population Tubulin-Different-Phenotype (%),[3],1%
same,Total Cell Count,[3],228
same,Population Apoptotic (%),[4],100%
same,Population Fragmented Nuclei (%),[4],9%
same,Population Healthy Nuclei (%),[4],85%
same,Population Hoechst High Intensity Objects (%),[4],2%
same,Population Membrane Permeable-Phenotype (%),[4],6%
same,Population Mitochondria Different-Phenotype (%),[4],5%
same,Population Mitotic Cells (%),[4],0%
same,Population Normal (%),[4],97%
same,Population Pyknosed Nuclei (%),[4],4%
same,Population Tubulin-Different-Phenotype (%),[4],2%
same,Total Cell Count,[4],126
same,Population Apoptotic (%),[5],68%
same,Population Fragmented Nuclei (%),[5],27%
same,Population Healthy Nuclei (%),[5],64%
same,Population Hoechst High Intensity Objects (%),[5],1%
same,Population Membrane Permeable-Phenotype (%),[5],4%
same,Population Mitochondria Different-Phenotype (%),[5],3%
same,Population Mitotic Cells (%),[5],31%
same,Population Normal (%),[5],98%
same,Population Pyknosed Nuclei (%),[5],7%
same,Population Tubulin-Different-Phenotype (%),[5],3%
same,Total Cell Count,[5],299
same,Population Apoptotic (%),[6],77%
same,Population Fragmented Nuclei (%),[6],18%
same,Population Healthy Nuclei (%),[6],68%
same,Population Hoechst High Intensity Objects (%),[6],0%
same,Population Mitochondria Different-Phenotype (%),[6],4%
same,Population Mitotic Cells (%),[6],22%
same,Population Normal (%),[6],100%
same,Population Pyknosed Nuclei (%),[6],13%
same,Population Tubulin-Different-Phenotype (%),[6],4%
same,Total Cell Count,[6],138
same,Population Apoptotic (%),[7],88%
same,Population Fragmented Nuclei (%),[7],13%
same,Population Healthy Nuclei (%),[7],80%
same,Population Hoechst High Intensity Objects (%),[7],2%
same,Population Membrane Permeable-Phenotype (%),[7],2%
same,Population Mitochondria Different-Phenotype (%),[7],0%
same,Population Mitotic Cells (%),[7],11%
same,Population Normal (%),[7],97%
same,Population Pyknosed Nuclei (%),[7],6%
same,Population Tubulin-Different-Phenotype (%),[7],1%
same,Total Cell Count,[7],281
same,Population Apoptotic (%),[8],92%
same,Population Fragmented Nuclei (%),[8],9%
same,Population Healthy Nuclei (%),[8],82%
same,Population Hoechst High Intensity Objects (%),[8],0%
same,Population Membrane Permeable-Phenotype (%),[8],0%
same,Population Mitochondria Different-Phenotype (%),[8],1%
same,Population Mitotic Cells (%),[8],7%
same,Population Normal (%),[8],99%
same,Population Pyknosed Nuclei (%),[8],8%
same,Population Tubulin-Different-Phenotype (%),[8],0%
same,Total Cell Count,[8],163
same,Population Apoptotic (%),[9],75%
same,Population Fragmented Nuclei (%),[9],19%
same,Population Healthy Nuclei (%),[9],74%
same,Population Hoechst High Intensity Objects (%),[9],1%
same,Population Membrane Permeable-Phenotype (%),[9],4%
same,Population Mitochondria Different-Phenotype (%),[9],1%
same,Population Mitotic Cells (%),[9],25%
same,Population Normal (%),[9],98%
same,Population Pyknosed Nuclei (%),[9],6%
same,Population Tubulin-Different-Phenotype (%),[9],2%
same,Total Cell Count,[9],425
same,Population Apoptotic (%),[10],78%
same,Population Fragmented Nuclei (%),[10],17%
same,Population Healthy Nuclei (%),[10],69%
same,Population Hoechst High Intensity Objects (%),[10],3%
same,Population Mitochondria Different-Phenotype (%),[10],5%
same,Population Mitotic Cells (%),[10],21%
same,Population Normal (%),[10],96%
same,Population Pyknosed Nuclei (%),[10],13%
same,Total Cell Count,[10],180
same,Population Apoptotic (%),[11],86%
same,Population Fragmented Nuclei (%),[11],11%
same,Population Healthy Nuclei (%),[11],78%
same,Population Hoechst High Intensity Objects (%),[11],3%
same,Population Membrane Permeable-Phenotype (%),[11],4%
same,Population Mitochondria Different-Phenotype (%),[11],1%
same,Population Mitotic Cells (%),[11],13%
same,Population Normal (%),[11],96%
same,Population Pyknosed Nuclei (%),[11],9%
same,Population Tubulin-Different-Phenotype (%),[11],3%
same,Total Cell Count,[11],386
same,Population Apoptotic (%),[12],91%
same,Population Fragmented Nuclei (%),[12],12%
same,Population Hoechst High Intensity Objects (%),[12],1%
same,Population Membrane Permeable-Phenotype (%),[12],6%
same,Population Mitochondria Different-Phenotype (%),[12],4%
same,Population Mitotic Cells (%),[12],8%
same,Population Normal (%),[12],98%
same,Population Tubulin-Different-Phenotype (%),[12],2%
same,Total Cell Count,[12],251

# Source: ChEMBL document CHEMBL5058577, “EUbOPEN Chemogenomics Library 2 (Multiplex)” (2022)
